Measured values taken from PubChem BioAssay.
Active and inactive are the calls of the source. Rule as the data show it, unless noted: active = inhibition above about 31%; inactive = the rest.

Experiments:
[1] = HUVEC growth inhibition – cell-based, human, primary screen (AID 575;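 active = viability at or below 30% in both replicate assays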;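 also: 100% = median of untreated cell wells with 0.1% DMSO on each plate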); conditions: HUVEC proliferation, CellTiter-Glo luminescence, 72 h; at 10 µM; stronger effect = lower value
In short: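 Material: primary human umbilical vein endothelial cells / Schedule: 72 h exposure, 37 °C, 5% CO2, 30 min RT equilibration / Signal: ATP-based CellTiter-Glo luminescent read / Read-out basis: percent of median DMSO-control luminescence / Control set: 32 DMSO-only cell-control wells (high), 32 MePR drug-control wells (low) per plate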

[2] = H69AR cell proliferation blockers – human, duplicate replicates, primary screen (AID 580;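 active = viability at or under a set limit in both replicates, limit being median viability minus 3 SD, cut at about 48% in these data, passing the limit was not always enough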;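 also: 100% = mean luminescence of untreated wells and 0% = no signal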); conditions: H69AR lung tumor cells viability, ATP luminescence, 72 h; at 10 µM; stronger effect = lower value
[3] = MRP1 drug-resistance reversers in H69AR cells – cell-based, doxorubicin co-treatment, pilot screen (AID 601;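 active = viability loss from added drug above about 55%, and viability with drug at most 40%, in both replicates, limit read from the data, passing the limit was not always enough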); conditions: CellTiter-Glo, 72 h, at 10 µM; for differential viability (reversal): stronger effect = higher value
[4] = yeast transport mutant growth inhibition pilot in 384-well plates, post-Golgi transport modulator project (AID 636); conditions: absorbance 615 nm, about 18 h, stronger effect = higher value
[5] = growth suppression of yeast trafficking mutant, preliminary HTS, modulators of trafficking downstream of Golgi apparatus project, 1536-format plate, OD 615 nm (AID 637; in the data active = inhibition above about 30%); conditions: yeast transport mutant growth, absorbance 615 nm, 18 h; stronger effect = higher value
[6] = H69AR cells + 2 uM doxorubicin, measured here: viability with 2 uM doxorubicin, stronger effect = lower value
[7] = H69AR cells, compound alone cytotoxicity

Compound | viability [1] | viability [2] | differential viability (reversal) ([3]; H69AR cells + 2 uM doxorubicin) | viability [3, 6] | viability [3, 7] | inhibition [4] | inhibition [5]
CCOc1ccccc1Nc1nc2ccccc2[nH]1 | 92.7% (inactive) | 94.2% (inactive) | 1.97% (inactive) | 92.3% | 94.2% | 0.91% (inactive) | -6.03% (inactive)
Cc1ccc(-c2ccc(=O)n(CCC(=O)NCCN3CCCCC3C)n2)cc1 (stereo not given) | 94.9% (inactive) | 91.3% (inactive) | 1.11% (inactive) | 90.2% | 91.3% | -4.27% (inactive) | -5.56% (inactive)
Cc1ccc(-c2nnn(CC(=O)N(CC(=O)NCC3CCCO3)c3ccccc3)n2)o1 (stereo not given) | 88.7% (inactive) | 90.9% (inactive) | 2.55% (inactive) | 88.4% | 90.9% | -5.97% (inactive) | -1.11% (inactive)
O=C(Nc1nc(-c2ccc(S(=O)(=O)N3CCCC3)cc2)cs1)C1COc2ccccc2O1 (stereo not given) | 79.1% (inactive) | 90.3% (inactive) | -1.52% (inactive) | 91.8% | 90.3% | -3.73% (inactive) | -6.83% (inactive)
N#Cc1c(-c2ccccc2)nc(N2CCCCCC2)[nH]c1=O | 91.5% (inactive) | 88.2% (inactive) | -3.53% (inactive) | 91.7% | 88.2% | -4.8% (inactive) | -3.02% (inactive)
Cc1ccc(-c2nc(-c3cccnc3)no2)c(C)c1 | 78.9% (inactive) | 90.1% (inactive) | -0.56% (inactive) | 90.7% | 90.1% | -6.49% (inactive) | -9.52% (inactive)
Cc1ccc(CSc2nc3c(c(=O)[nH]2)C(c2ccncc2)C2=C(CCCC2=O)N3)cc1 (stereo not given) | 72.5% (inactive) | 97.9% (inactive) | 6.75% (inactive) | 91.1% | 97.9% | -3.03% (inactive) | 2.22% (inactive)
COC(=O)C1=C(C)N(c2ccc(C(=O)OC)cc2)C(=O)C1 | 86.9% (inactive) | 88.8% (inactive) | 2.86% (inactive) | 86% | 88.8% | -0.39% (inactive) | 1.43% (inactive)
COc1ccccc1NC(=O)N1CCN(c2ccccc2F)CC1 | 108% (inactive) | 93.8% (inactive) | 19.5% (inactive) | 74.3% | 93.8% | -5.87% (inactive) | 1.11% (inactive)
COc1ccccc1N1CCN(C(=O)C2CC=CCC2C(=O)O)CC1 (stereo not given) | 97.3% (inactive) | 93.1% (inactive) | 6.56% (inactive) | 86.5% | 93.1% | -4.61% (inactive) | 2.54% (inactive)
c1ccc(-c2noc(-c3cccnc3)n2)nc1 | 84.8% (inactive) | 72.1% (inactive) | 4.56% (inactive) | 67.5% | 72.1% | -3.77% (inactive) | 6.67% (inactive)
O=C(Cc1ccsc1-c1ccccc1)NO | 72.8% (inactive) | 1.73% (active) | 0.35% (inactive) | 1.39% | 1.73% | -3.82% (inactive) | 4.29% (inactive)
CCOc1ccc(OCC)c(NC(=O)C2CCN(c3ncccn3)CC2)c1 | 105% (inactive) | 86.1% (inactive) | -12.5% (inactive) | 98.5% | 86.1% | -3.47% (inactive) | -2.06% (inactive)
COc1ccc(CCN2C(=O)C3C4C=CC(C4)C3C2=O)cc1OC (stereo not given) | 97.7% (inactive) | 99.8% (inactive) | 5.05% (inactive) | 94.8% | 99.8% | -6.71% (inactive) | -4.44% (inactive)
CC(C)NC(=O)c1ccccc1NC(=O)c1ccccc1N(C)S(C)(=O)=O | 103% (inactive) | 88.9% (inactive) | -4.12% (inactive) | 93% | 88.9% | -7.37% (inactive) | 1.9% (inactive)
